Compounds with a hit are over-represented: about 2.3% of the library has one in this group of screens.
TRPC4 inh: inhibitors of mouse TRPC4 channel, primary screen, Fluo4 calcium, HEK293 TRPC4beta/mu-opioid cells | 0.39% of 300,000 active | AID 2247, 2010 | DAMGO-evoked Fluo4 calcium flux; active compounds read low | Short transient receptor potential channel 4 (Mus musculus), Q9QUQ5 | B-score at 10 µM;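 active = B-score over 3 SD under the library average, no early fluorescence shift, positive overall ratio signal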
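Signal: kinetic Fluo4 fluorescence imaging of calcium influx. Material: stable TRPC4beta/mu-opioid receptor HEK293 cells. Probe or stimulus: DAMGO in two steps, submaximal then maximal.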
TRPC6 inhibitor: mouse TRPC6 channel inhibitors, primary screen, cell-based, HEK293, membrane potential dye | ACh-evoked depolarization; active compounds read low | B-score at 10 µM | 1.1% of 310,000 active | AID 2553, 2010;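 active = B-score under library mean minus 3 SD, initial fluorescence not abnormally high, positive integrated signal ratio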;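 also: B-score derived from integrated fluorescence ratio over the kinetic read; more negative B-score means stronger inhibition of depolarization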
Target sequence (Q61143 whole entry, looked up): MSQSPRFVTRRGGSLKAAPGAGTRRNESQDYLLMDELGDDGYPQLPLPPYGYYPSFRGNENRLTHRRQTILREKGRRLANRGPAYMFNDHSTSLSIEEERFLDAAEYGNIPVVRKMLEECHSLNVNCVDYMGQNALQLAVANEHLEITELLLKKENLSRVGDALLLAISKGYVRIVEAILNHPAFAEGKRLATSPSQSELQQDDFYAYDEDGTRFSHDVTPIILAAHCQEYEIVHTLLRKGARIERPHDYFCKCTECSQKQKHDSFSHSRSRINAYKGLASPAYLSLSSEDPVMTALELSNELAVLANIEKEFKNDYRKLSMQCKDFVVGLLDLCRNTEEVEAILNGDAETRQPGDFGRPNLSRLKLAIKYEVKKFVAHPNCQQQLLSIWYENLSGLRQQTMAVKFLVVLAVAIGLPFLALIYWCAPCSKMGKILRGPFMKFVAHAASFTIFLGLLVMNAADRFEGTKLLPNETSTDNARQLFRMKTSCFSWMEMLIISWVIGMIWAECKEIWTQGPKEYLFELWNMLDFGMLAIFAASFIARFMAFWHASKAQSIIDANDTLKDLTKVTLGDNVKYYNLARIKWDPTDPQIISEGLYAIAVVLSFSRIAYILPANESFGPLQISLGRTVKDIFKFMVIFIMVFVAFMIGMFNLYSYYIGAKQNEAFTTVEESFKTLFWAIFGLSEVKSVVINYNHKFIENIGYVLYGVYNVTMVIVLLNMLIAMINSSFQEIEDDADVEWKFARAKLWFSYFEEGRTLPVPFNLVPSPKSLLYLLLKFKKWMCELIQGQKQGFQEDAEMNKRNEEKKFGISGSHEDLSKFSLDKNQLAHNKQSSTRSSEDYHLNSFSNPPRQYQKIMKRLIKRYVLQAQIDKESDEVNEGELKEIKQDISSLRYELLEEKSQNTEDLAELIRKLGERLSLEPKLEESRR
TRPC6 act: mouse TRPC6 channel activators, primary screen, cell-based, HEK293, membrane potential dye | Short transient receptor potential channel 6 (Mus musculus), Q61143 | HEK293-TRPC6 membrane potential dye fluorescence; active compounds read high | B-score at 10 µM | 0.13% of 310,000 active;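 active = B-score of the integrated fluorescence ratio above library mean plus 3 SD, and starting fluorescence ratio within library mean plus 5 SD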;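 also: higher score means more depolarization so channel activation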
TRPC4 agonist: activators of mouse TRPC4 channel, primary screen, Fluo4 calcium, HEK293 TRPC4beta/mu-opioid cells. Short transient receptor potential channel 4 (Mus musculus), Q9QUQ5. Fluo4 calcium fluorescence; active compounds read high. B-score at 10 µM. 0.49% of 310,000 active. AID 2237, 2010;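 active = B-score above 5 SD of library B-scores, and initial fluorescence ratio not above library mean plus 5 SD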;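 also: positive B-score marks a calcium rise read as TRPC4 activation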
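Test system: HEK293 cells stably co-expressing mouse TRPC4beta and mu-opioid receptor | Schedule: Fluo4 dye loading 45 min at room temperature, 110 s recording | Measured by: Kinetic Fluo4 calcium fluorescence, 5 s baseline at 1 Hz | Evaluation: B score of integrated ratio | Controls: Buffer (low) and maximal DAMGO (high)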
TRPC4 potent: positive allosteric modulators of TRPC4, primary screen, cell-based, mouse TRPC4beta, HEK293 mu-opioid, Fluo-4 calcium; 0.42% of 310,000 active; DAMGO EC20, Fluo-4 Ca2+ flux; active compounds read high; AID 2227, 2009; Short transient receptor potential channel 4 (Mus musculus), Q9QUQ5; B-score at 10 µM;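 active = B-score of calcium response area above 5 SD of library B-scores, with initial fluorescence ratio within 5 SD of library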
TRPC4 spec 2: second selectivity test of TRPC6 inhibitors: effect on mouse TRPC4; shares compounds with TRPC6 inhibitor; HEK293 TRPC4/MOR, membrane potential dye fluorescence; channel activated by saturating DAMGO dose; inhibition, % at 10 µM; 42% of 920 active;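 active = compounds whose fluorescence signal differed from control wells by over 3 SD, either direction, in both duplicate plates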
TRPC4 spec: mouse TRPC4 modulation by TRPC6 hits, confirmation, selectivity assay for TRPC6 inhibitor project, cell-based, HEK293 TRPC4/mu-opioid, membrane potential dye; AID 2777, 2010; activity change, negative = inhibition, % at 10 µM; 61% of 920 active; membrane potential fluorescence; shares compounds with TRPC6 inhibitor;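 active = rise or fall in signal beyond 3 SD of buffer-only wells in both replicate plates, either sign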;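 also: integrated kinetic ratio of fluorescence range over baseline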
HEK293 MPD ctr 2-1: nonspecific membrane potential effects, parental HEK293, confirmation, counter-screen for TRPC6 inhibitor project, cell-based, second counter screen. 31% of 920 active. shares compounds with TRPC6 inhibitor. signal change vs control, % at 10 µM. parental HEK293 membrane potential dye fluorescence; maximal acetylcholine challenge after compound addition. AID 2779, 2010;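 active = membrane potential signal moving either way by over 3 SD of the maximum-effect control, in both duplicate plates, meaning non-specific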
HEK293 MPD ctr-1: membrane potential modulation in parental HEK293, confirmation, counter-screen for TRPC6 inhibitor project, cell-based | shares compounds with TRPC6 inhibitor | parental HEK293 membrane potential dye fluorescence | membrane potential signal change, % at 10 µM | 60% of 920 active;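 active = membrane potential signal shifting up or down by more than 3 SD of buffer-only wells, on both duplicate plates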
HEK293 MPD ctr-2: parental HEK293 membrane potential modulation, confirmation, counter-screen for TRPC6 modulator project, cell-based; shares compounds with TRPC6 inhibitor; membrane potential dye fluorescence; membrane potential signal change, % at 10 µM; 51% of 2,400 active;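 active = membrane potential signal moves up or down beyond 5 SD from buffer-only wells, on both duplicate plates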
HEK293 MPD ctr 2-2: parental HEK293 nonspecific activity of TRPC6 modulators, second screen | shares compounds with TRPC6 inhibitor | membrane potential dye fluorescence; after compound, maximal acetylcholine stimulation | inhibition, % at 10 µM | 14% of 2,400 active | AID 488926;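 active = membrane potential signal drops by more than 5 SD from the mean control signal, in both duplicate plates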
TRPC4 ctr mod: TRPC4 modulation by TRPC6 hit compounds, confirmation, selectivity assay for TRPC6 modulator project, cell-based, HEK293 TRPC4/mu-opioid, membrane potential dye, mouse. shares compounds with TRPC6 inhibitor. membrane potential fluorescence. percent change from control (negative = decrease, positive = increase), % at 10 µM. 69% of 2,400 active;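 active = membrane potential signal moved up or down beyond 5 SD of buffer control wells, in both duplicate plates, actives on both sides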
TRPC4/MOR inh 2: second selectivity test of TRPC6 modulators against mouse TRPC4 | shares compounds with TRPC6 inhibitor | HEK293 TRPC4/mu-opioid, membrane potential dye fluorescence; stimulated with maximal-effect DAMGO | inhibition, % at 10 µM | 55% of 2,400 active | AID 488928;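 active = drop in membrane potential signal beyond 5 SD of the control wells in both duplicate plates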;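 also: TRPC4 counter screen for TRPC6 hits run under conditions tuned for TRPC6 not TRPC4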
TRPC6 inh conf: mouse TRPC6 channel inhibitors, confirmation, HEK293 cells, membrane potential dye, duplicate. ACh-evoked depolarization. shares compounds with TRPC6 inhibitor. inhibition, % at 10 µM. 43% of 3,300 active. AID 488960, 2010;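 active = fluorescence ratio falls more than 5 SD below the full-stimulation control mean, in both duplicate runs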;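 also: integrated fluorescence ratio of peak minus minimum over baseline after agonist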
TRPC6 act conf: mouse TRPC6 channel activators, confirmation, HEK293 cells, membrane potential dye, duplicate; activation, % at 10 µM; HEK293-TRPC6 membrane potential dye fluorescence, FDSS; AID 488961, 2010; 11% of 2,800 active; shares compounds with TRPC6 inhibitor;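 active = ratio signal rise beyond 5 SD above unstimulated control wells' mean, seen in both duplicate runs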
A number is an active result; n = inactive; x = no result given.

SMILES	TRPC4 inh	TRPC6 inhibitor	TRPC6 act	TRPC4 agonist	TRPC4 potent	HEK293 MPD ctr-2	HEK293 MPD ctr 2-2	TRPC4 ctr mod	TRPC4/MOR inh 2	TRPC6 inh conf	TRPC6 act conf	others
CCC(CC)NCc1ccc2c(c1)c1ccccc1n2CC	n	n	n	n	n	x	x	x	x	x	x
CC[n+]1c(/C=C/Nc2ccccc2)oc2ccccc21	n	-7.33	n	n	n	-169.0%	76.0%	-44.0%	81.5%	69.0%	n
COCCCN(CC(=O)NCc1ccccc1)S(=O)(=O)c1ccc(C)cc1	n	-6.3	n	n	n	n	n	n	n	n	n
O=C(CNCc1ccccc1)Nc1cccc(Cl)c1Cl	n	-6.2	n	n	n	n	n	14%	41%	n	x
O=C(NCCCN1CCCC1=O)c1ccc(S(=O)(=O)Nc2ccccc2F)cc1	n	n	n	n	n	x	x	x	x	x	x
Cc1nn(CC(=O)NCCN2CCOCC2)c(=O)c2cc3sccc3n12	n	n	n	n	n	x	x	x	x	x	x
CCN1CCN(c2ccc(S(=O)(=O)N3CCCCC3)cc2NC(=O)COc2ccc(Cl)cc2)CC1	n	n	n	n	n	x	x	x	x	x	x
CCOC(=O)N1CCC(N2Cc3cccc(C(=O)N4CCN(c5cccc(Cl)c5)CC4)c3C2=O)CC1	n	-6.3	n	n	n	100%	n	22%	n	42%	x
CCOC(=O)c1ccc(NC(=S)N(CCN2CCCCCC2)Cc2ccco2)cc1	n	n	n	n	n	x	x	x	x	x	x
Nc1nc(SCC(=O)N2CCCc3ccccc32)[nH]c(=O)c1-c1ccccc1	n	-6.5	n	n	n	180%	n	34%	n	n	x
Cn1c(CNc2nc3ccccc3n2CCN2CCCCC2)nc2ccccc21	n	-6.55	n	n	n	n	n	n	72.5%	44.0%	n
CNC(=S)N/N=C/c1cn(Cc2c(F)cccc2Cl)c2ccccc12	n	-5.3	n	n	n	n	n	n	n	n	x
CCOC(=O)N1CCN(Cc2nc(-c3ccc(Cl)cc3)no2)CC1	n	-8.9	n	n	n	x	x	x	x	n	x	TRPC4 spec 2=n;TRPC4 spec=n;HEK293 MPD ctr 2-1=n;HEK293 MPD ctr-1=n
COc1ccc(N2C(=O)CSC23C(=O)Nc2ccccc23)cc1 (stereo unspecified)	n	n	n	n	n	x	x	x	x	x	x
Cc1ccc(S(=O)(=O)N(C)C)cc1NC(=O)COC(=O)C1CCCC1	n	n	n	n	n	x	x	x	x	x	x
CCOC(=O)c1[nH]n(-c2ccc(Cl)cc2)c(=O)c1C	n	-7.77	n	n	n	x	x	x	x	n	n	TRPC4 spec 2=n;TRPC4 spec=n;HEK293 MPD ctr 2-1=n;HEK293 MPD ctr-1=n
Cc1c(CCOC(=O)C2C3CC4CC(C3)CC2C4)sc[n+]1CC(=O)c1ccc(Br)cc1 (stereo unspecified)	n	n	n	n	n	x	x	x	x	x	x
CCC/C(O)=C1\C(=O)CC(c2ccccc2)CC1=NCCc1c(C)[nH]c2ccccc12 (stereo unspecified)	n	n	n	n	n	x	x	x	x	x	x
CCN(CCNC(=O)C1CCN(Cc2nc(-c3cccc(Cl)c3)oc2C)CC1)c1ccccc1	n	n	n	n	n	x	x	x	x	x	x
CCOc1ccc2[nH]c(C)c(CN3CCOCC3)c(=O)c2c1	n	n	n	n	n	x	x	x	x	x	x
Cn1cnnc1SCc1ccc(F)c2ccccc12	n	n	n	n	n	x	x	x	x	x	x
Cc1cc(C)n(-c2ccc(S(=O)(=O)N3CCCC3)cc2[N+](=O)[O-])n1	n	n	n	n	n	x	x	x	x	x	x
Cc1ccccc1C(OCCN(C)C)c1ccccc1 (stereo unspecified)	n	-5.01	n	n	n	193.0%	n	32.5%	n	57.5%	x
Clc1ccc(-c2cn(-c3ccccc3)c3[n+]2CCS3)cc1	n	-7.36	n	n	n	-95.5%	58.0%	-16.5%	n	47.5%	n
Cc1ccc(S(=O)(=O)N2CCN(C(=O)c3cccs3)CC2)cc1C	n	n	18	n	n	n	n	16%	n	x	148%
Cc1cc(C(=O)CN2C(=O)NC(CC(C)C)C2=O)c(C)n1-c1ccccc1F (stereo unspecified)	n	n	n	n	n	x	x	x	x	x	x
C/C(=N\NC(=S)NC(C)C)c1ccccc1OC(F)F	n	-8.85	n	n	n	x	x	x	x	n	n	TRPC4 spec 2=n;TRPC4 spec=n;HEK293 MPD ctr 2-1=n;HEK293 MPD ctr-1=n
CC1=NN(c2ccccc2)C(=O)/C1=C/C=C/c1ccc(N(C)C)cc1	n	-11.6	n	n	n	x	x	x	x	80.9%	n	TRPC4 spec 2=74.0%;TRPC4 spec=-14.0%;HEK293 MPD ctr 2-1=n;HEK293 MPD ctr-1=-140.5%
